Reference: article PMC6545551 (ACS Omega, 2019)
Where two headings read alike, the source gives them in different places.

Assays:
ovine COX-1 = target: T1, ovine COX-1 (Ovis aries, UniProt P05979); assay: Inhibition of purified ovine COX-1; format: biochemical
T1 sequence (P05979 25-600): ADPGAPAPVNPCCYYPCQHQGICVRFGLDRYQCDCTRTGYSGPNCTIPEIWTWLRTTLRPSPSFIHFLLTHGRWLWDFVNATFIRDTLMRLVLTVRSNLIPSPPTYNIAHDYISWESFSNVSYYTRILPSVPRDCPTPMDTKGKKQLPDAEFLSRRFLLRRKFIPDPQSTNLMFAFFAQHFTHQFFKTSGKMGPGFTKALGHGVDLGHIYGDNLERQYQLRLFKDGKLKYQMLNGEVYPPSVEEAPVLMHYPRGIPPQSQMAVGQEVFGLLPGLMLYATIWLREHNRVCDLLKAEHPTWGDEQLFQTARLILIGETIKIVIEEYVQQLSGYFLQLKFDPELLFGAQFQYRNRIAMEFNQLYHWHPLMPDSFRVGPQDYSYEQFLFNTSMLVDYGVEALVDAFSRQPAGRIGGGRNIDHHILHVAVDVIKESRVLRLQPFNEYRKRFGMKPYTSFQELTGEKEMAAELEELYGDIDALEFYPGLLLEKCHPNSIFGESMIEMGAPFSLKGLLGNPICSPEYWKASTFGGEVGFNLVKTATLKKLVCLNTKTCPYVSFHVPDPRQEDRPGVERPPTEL

COX-1 in OVCAR3 cells = COX-1 in OVCAR3 cells (Homo sapiens, UniProt P23219); assay: Inhibition of COX-1 in intact OVCAR3 cells; format: cell-based
Sequence of COX-1 in OVCAR3 cells (P23219 24-599): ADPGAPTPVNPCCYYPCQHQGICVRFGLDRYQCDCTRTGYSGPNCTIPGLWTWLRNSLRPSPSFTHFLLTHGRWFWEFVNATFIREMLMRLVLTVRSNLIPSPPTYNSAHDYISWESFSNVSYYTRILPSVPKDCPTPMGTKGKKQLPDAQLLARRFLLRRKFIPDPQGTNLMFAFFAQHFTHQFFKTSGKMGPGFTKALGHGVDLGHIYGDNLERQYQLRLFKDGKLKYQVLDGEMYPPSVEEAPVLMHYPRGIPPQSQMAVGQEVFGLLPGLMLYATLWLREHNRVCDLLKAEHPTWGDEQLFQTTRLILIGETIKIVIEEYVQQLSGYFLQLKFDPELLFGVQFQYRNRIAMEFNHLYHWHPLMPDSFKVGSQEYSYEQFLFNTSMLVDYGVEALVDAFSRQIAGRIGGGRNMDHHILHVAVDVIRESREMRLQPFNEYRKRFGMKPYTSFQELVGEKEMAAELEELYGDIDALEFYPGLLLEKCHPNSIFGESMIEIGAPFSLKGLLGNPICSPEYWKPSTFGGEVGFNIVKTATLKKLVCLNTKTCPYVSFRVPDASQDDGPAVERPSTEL

[1] = target: T2, COX-2 in 1483 HNSCC cells (Homo sapiens, UniProt P35354); assay: Inhibition of COX-2 in intact 1483 HNSCC cells; format: cell-based
T2 sequence (P35354 18-604): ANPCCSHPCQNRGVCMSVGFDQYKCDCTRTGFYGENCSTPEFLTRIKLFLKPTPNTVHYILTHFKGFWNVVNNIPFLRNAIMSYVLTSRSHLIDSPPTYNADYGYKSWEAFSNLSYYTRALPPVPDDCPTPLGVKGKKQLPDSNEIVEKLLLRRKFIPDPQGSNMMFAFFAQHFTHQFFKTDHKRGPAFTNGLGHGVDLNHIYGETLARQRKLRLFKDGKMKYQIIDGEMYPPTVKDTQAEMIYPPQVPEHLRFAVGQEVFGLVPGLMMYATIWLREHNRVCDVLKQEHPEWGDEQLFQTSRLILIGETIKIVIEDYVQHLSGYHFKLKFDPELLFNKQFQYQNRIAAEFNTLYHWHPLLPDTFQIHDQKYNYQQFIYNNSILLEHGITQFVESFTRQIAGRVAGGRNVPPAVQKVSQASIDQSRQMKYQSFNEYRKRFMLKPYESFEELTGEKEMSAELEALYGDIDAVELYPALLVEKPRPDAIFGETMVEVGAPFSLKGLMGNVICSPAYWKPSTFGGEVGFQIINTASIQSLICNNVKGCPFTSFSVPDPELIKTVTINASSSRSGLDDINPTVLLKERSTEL

mouse COX-2 = target: T3, mouse COX-2 (Mus musculus, UniProt Q05769); assay: Inhibition of purified COX-2; format: biochemical
T3 sequence (Q05769 18-604): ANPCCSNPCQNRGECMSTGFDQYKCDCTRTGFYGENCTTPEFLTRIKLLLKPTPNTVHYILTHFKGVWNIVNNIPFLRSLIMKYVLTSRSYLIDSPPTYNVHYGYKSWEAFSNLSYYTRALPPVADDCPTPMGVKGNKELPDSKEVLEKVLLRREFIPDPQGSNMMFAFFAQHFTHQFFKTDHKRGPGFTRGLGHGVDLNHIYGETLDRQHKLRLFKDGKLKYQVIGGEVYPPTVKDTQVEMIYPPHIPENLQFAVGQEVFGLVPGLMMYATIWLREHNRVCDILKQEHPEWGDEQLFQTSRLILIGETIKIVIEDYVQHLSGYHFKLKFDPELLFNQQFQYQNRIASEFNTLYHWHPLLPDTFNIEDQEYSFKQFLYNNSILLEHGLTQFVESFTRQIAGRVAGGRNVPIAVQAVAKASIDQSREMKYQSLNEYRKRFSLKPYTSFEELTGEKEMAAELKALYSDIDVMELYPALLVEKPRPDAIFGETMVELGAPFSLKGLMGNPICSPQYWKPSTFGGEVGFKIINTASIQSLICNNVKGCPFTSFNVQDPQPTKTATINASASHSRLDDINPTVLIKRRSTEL

[2] = Plasma protein binding, mouse plasma; format: in vitro ADME
Outline: (§1)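 Equilibrium dialysis in a high-throughput micro-equilibrium device, with test compound incubated in mouse, dog or human plasma at 37 °C. Samples were taken at 0 and 4.5 h and quantified by fast-gradient LC–MS/MS. Unbound fraction was calculated as buffer-side concentration divided by protein-side concentration. Recovery was the summed buffer and protein chamber concentrations relative to the 0 h concentration.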

[3] = Plasma protein binding, dog plasma; format: in vitro ADME
Outline: as §1

[4] = Plasma protein binding, human plasma; format: in vitro ADME
Outline: as §1

[5] = Plasma protein binding, free fraction across species; format: in vitro ADME; conditions: mouse, dog, human
Outline: as §1

[6] = In vivo plasma half-life of FDF in mice; conditions: male, CD-1, mouse, ip, 10 mg/kg
[7] = In vivo biodistribution and defluorination of unlabeled FDF in C57BL/6 mice; parameters: species or system mouse; conditions: 10 mg/kg i.p., 60 min
Outline: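 Male C57BL/6 mice (30 g, three per group) received unlabeled test compound at 10 mg/kg i.p. "at 10 min intervals." At 60 min, brain, lungs, heart, kidney, liver and muscle were taken, rinsed in cold PBS and frozen at −80 °C. Tissues were homogenized in acetonitrile, extracts dried and reconstituted in methanol/water. Quantitation was by C18 LC–MS/MS, SRM m/z 279 → 236, against a 1:1 methanol/water standard curve.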

Row | IC50 (ovine COX-1) [nM] | IC50 (COX-1 in OVCAR3 cells) [nM] | IC50 [1] [nM] | Structure (SMILES) | other results
1 | 50 | 490 | > 5000 | Cc1ccc(C2=C(c3ccccc3)C(=O)OC2(C)C)cc1 [Compound 2, 5,5-Dimethyl-3-phenyl-4-(p-tolyl)furan-2(5H)-one] | 
2 | 40 | 800 | > 5000 | Cc1ccc(C2=C(c3ccc(I)cc3)C(=O)OC2(C)C)cc1 [Compound 6, 3-(4-Iodophenyl)-5,5-dimethyl-4-(p-tolyl)furan-2(5H)-one] | 
3 | 140 | 220 | > 5000 | Cc1ccc(C2=C(c3ccc(F)cc3)C(=O)OC2(C)C)cc1 [Compound 4, 3-(4-Fluorophenyl)-5,5-dimethyl-4-(p-tolyl)furan-2(5H)-one] | fraction unbound at 4.5 h [2]: 0.025; fraction unbound at 4.5 h [3]: ~0.01; fraction unbound at 4.5 h [4]: ~0.01; fraction unbound at 4.5 h [5]: 0.0099 to 0.025; half-life [6]: 1.2 h; Defluorinated metabolite in other organs [7]: below the quantification limit; Uptake in the kidney (average) [7]: 8.87 nmol/g tissue; Uptake in the liver (overall average) [7]: 0.61 nmol/g tissue

Continued, compound first:

Row | Structure (SMILES) | IC50 (ovine COX-1) [nM] | IC50 (COX-1 in OVCAR3 cells) [nM] | IC50 [1] [nM] | other results
4 | CC1(C)OC(=O)C(c2ccccc2)=C1c1ccccc1 [Compound 1, 5,5-Dimethyl-3,4-diphenylfuran-2(5H)-one] | 360 | 120 | > 5000 | Inhibition of purified COX-2 (in words) (mouse COX-2; at concentrations up to 25 μM): no inhibition
5 | COc1ccc([I+]c2ccc(C3=C(c4ccc(C)cc4)C(C)(C)OC3=O)cc2)cc1.Cc1ccc(S(=O)(=O)[O-])cc1 [Compound 7, (4-(5,5-Dimethyl-2-oxo-4-(p-tolyl)-2,5-dihydrofuran-3-yl)phenyl)(4-methoxyphenyl)iodonium Tosylate] | > 25000 | > 5000 | > 5000 | Inhibition of purified COX-1 (in words) (ovine COX-1): failed to inhibit; Inhibition of purified COX-2 (in words) (mouse COX-2): failed to inhibit; Inhibition of COX-1 in intact OVCAR3 cells (in words) (COX-1 in OVCAR3 cells): inactive; Inhibition of COX-2 in 1483 HNSCC cells (in words) [1]: inactive
6 | CC1(C)OC(=O)C(c2ccc(F)cc2)=C1c1ccccc1 [Compound 3, 3-(4-Fluorophenyl)-5,5-dimethyl-4-phenylfuran-2(5H)-one] | 640 | 280 | > 5000 | 
7 | Cc1ccc(C2=C(c3cccc(F)c3)C(=O)OC2(C)C)cc1 [Compound 5, 3-(3-Fluorophenyl)-5,5-dimethyl-4-(p-tolyl)furan-2(5H)-one] | 50 | 130 | > 5000 | 
